Experimental data: ChEMBL document CHEMBL1134550, “Structure-activity studies of ground- and transition-state analogue inhibitors of cyclophilin” (J Med Chem, 2001)
pKd: −log10 of the molar value.

Molecular target: Peptidyl-prolyl cis-trans isomerase A (Homo sapiens, UniProt P62937)
Test: Binding affinity towards cyclophilin A by fluorescence
Summary of the method: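 Recombinant human cyclophilin A, expressed in E. coli with IPTG induction and partially purified by ammonium sulfate fractionation and DEAE-Sepharose. Intrinsic Trp fluorescence enhancement measured at room temperature in 50 mM Tris-HCl pH 7.6, 0.1 M NaCl. Kd from nonlinear least-squares fit to a quadratic binding equation.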

Sequence of Peptidyl-prolyl cis-trans isomerase A (P62937 whole entry): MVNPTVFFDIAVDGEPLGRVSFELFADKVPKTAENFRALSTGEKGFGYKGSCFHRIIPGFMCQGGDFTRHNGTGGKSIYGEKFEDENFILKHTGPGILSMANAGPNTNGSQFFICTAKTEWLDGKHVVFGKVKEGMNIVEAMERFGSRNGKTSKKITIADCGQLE

Row | Compound | pKd
1 | COC(=O)[C@]12CCCN1C[C@H](NC(=O)OC(C)(C)C)CC2 | < 3.70
2 | COC(=O)[C@]12CCCN1C(=O)[C@H](NC(=O)OCc1ccccc1)CC2 | < 3.70
3 | COC(=O)[C@]12CCCN1C(=O)[C@](Cc1ccccc1)(NC(=O)OCc1ccccc1)CC2 | 3.91
4 | COC(=O)[C@]12CCCN1C(=O)[C@](Cc1ccccc1)(NC(=O)OC(C)(C)C)CC2 | 3.85
5 | COC(=O)[C@]12CCCN1C(=O)[C@H](NC(=O)OC(C)(C)C)CC2 | < 3.70
6 | COC(=O)[C@]12CCCN1C[C@@H](NC(=O)OC(C)(C)C)CC2 | < 3.70
7 | COC(=O)[C@]12CCCN1C(=O)[C@@H](NC(=O)OC(C)(C)C)CC2 | < 3.70

These reach a higher pKd. Values come first.

Row | pKd | Compound
8 | 4.11 | COC(=O)[C@]12CCCN1C[C@](Cc1ccc3ccccc3c1)(NC(=O)OC(C)(C)C)CC2
9 | 4.77 | COC(=O)[C@]12CCCN1C(=O)[C@](Cc1ccc3ccccc3c1)(NC(=O)OC(C)(C)C)CC2
10 | 5.33 | COC(=O)[C@]12CCCN1C(=O)[C@](Cc1ccc3ccccc3c1)(NC(=O)OCc1ccccc1)CC2
11 | 5.82 | COC(=O)[C@]12CCCN1C(=O)[C@](Cc1ccc3ccccc3c1)(NC(C)=O)CC2
